Compounds with a hit are over-represented: about 5.7% of the library has one in this group of screens.
T cruzi repl: blocks replication of Trypanosoma cruzi; inhibition, % (concentration not given with the values); T. cruzi beta-gal in NIH3T3, luminescence, 90 h; 300,000 tested, 1.4% active;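 active = mean inhibition across valid replicates above about 55%, limit read from the data; inconclusive = mean below that limit but half or more replicates reach it; inactive = mean below it, under half of replicates reach it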;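 also: signal also drops with host cell toxicity which is not excluded here; 0% = plate median of DMSO wells and 100% = zero luminescence signal; higher percent means less beta-gal luminescence so fewer parasites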
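Assay system: NIH/3T3 host cells with β-galactosidase reporter T. cruzi; input: 5,000 host fibroblasts per well; compound: single 50 nL compound addition per well in DMSO; timing: ≥90 h infection period, 3 h prior cell attachment; measured by: GalScreen β-gal luminescence, detergent lysis, 60 min; evaluation: percent inhibition of parasite-derived β-gal signal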
Mdm2-MdmX inh: inhibitors of human Mdm2/MdmX interaction | O15151+Q00987 | SaOS-2 split-luciferase Mdm2/MdmX complementation, luminescence | inhibition, % at 8 µM | 330,000 tested, 3% active | AID 485346;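 active = inhibition of at least 50% at 8 µM in the primary screen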
Target sequence (O15151 whole entry, looked up): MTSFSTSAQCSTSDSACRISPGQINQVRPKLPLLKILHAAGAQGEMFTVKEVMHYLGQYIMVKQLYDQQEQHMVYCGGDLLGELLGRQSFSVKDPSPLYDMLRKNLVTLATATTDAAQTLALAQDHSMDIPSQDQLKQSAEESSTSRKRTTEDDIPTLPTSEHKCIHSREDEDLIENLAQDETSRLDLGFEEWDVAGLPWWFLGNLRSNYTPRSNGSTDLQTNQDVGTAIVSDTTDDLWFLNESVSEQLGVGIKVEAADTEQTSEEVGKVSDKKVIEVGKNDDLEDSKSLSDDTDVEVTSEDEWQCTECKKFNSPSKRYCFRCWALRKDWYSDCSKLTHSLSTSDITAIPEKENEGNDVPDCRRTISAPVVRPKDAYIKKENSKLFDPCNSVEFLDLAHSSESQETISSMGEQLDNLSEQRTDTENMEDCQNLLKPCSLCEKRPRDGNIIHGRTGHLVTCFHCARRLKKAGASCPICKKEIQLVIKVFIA
Target sequence (Q00987 whole entry, looked up): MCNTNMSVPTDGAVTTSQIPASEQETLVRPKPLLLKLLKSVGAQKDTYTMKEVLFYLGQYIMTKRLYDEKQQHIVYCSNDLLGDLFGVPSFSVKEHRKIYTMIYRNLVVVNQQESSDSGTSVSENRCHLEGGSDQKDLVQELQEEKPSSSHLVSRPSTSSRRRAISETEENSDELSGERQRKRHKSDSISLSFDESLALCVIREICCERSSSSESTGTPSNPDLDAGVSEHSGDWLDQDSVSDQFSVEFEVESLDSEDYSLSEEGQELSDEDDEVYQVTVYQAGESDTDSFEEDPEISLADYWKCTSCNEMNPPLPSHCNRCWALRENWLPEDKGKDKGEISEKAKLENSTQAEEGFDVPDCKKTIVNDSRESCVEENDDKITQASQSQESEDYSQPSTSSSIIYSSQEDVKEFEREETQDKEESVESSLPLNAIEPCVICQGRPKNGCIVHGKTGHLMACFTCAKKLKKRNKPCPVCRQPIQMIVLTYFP
Calb FLC: affects C. albicans growth with fluconazole; C. albicans CaCi-2 + fluconazole, Alamar Blue growth, 48 h; growth inhibition, % (no concentration beside the values); 300,000 tested, 0.57% active; AID 1979;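 active = growth inhibition above about 58% in most replicates, limit read from the data, passing the limit was not always enough; inconclusive = exactly half the replicates above a set limit; inactive = most replicates below a set limit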;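 also: all wells also contain fluconazole at 8 µg/ml as a sub-toxic cotreatment; 0% = median of DMSO wells and 100% = median of geldanamycin control wells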
SKKanGAS inh: blocks kanamycin growth of S. pyogenes SKKanGAS strain | inhibition, % at 7.5 µM | 300,000 tested, 1.3% active | BacTiter-Glo, 6 h;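 active = mean replicate score, as percent of positive control median, at least 50; inconclusive = mean below 50 but one replicate at or above 50; inactive = mean and every replicate below 50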;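 also: strain carries kanamycin resistance gene driven by streptokinase promoter and grows in 40 µg/ml kanamycin; loss of luminescence reflects streptokinase promoter inhibition or plain growth inhibition; 0% = median of DMSO wells and 100% = positive control at its reference dose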
CSC inhib: blocks cancer stem cells; 300,000 tested, 1.1% active; cancer stem cell-like cells viability, luminescence; inhibition, % at 7.5 µM; in the data active = inhibition above about 75%; inconclusive = no clear call, values can overlap the other calls; tested in HMLE shEcad cells
Beta apoptosis: blocks beta cell apoptosis | INS-1E cytokine-induced death, ATP luminescence, 48 h; percent of positive-control rescue, neutral wells zero | protection from apoptosis, % (no concentration beside the values) | 300,000 tested, 0.8% active | AID 435005;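 active = Every replicate reaches about 75%, or at least half do and their mean reaches it too, limit read from the data; inconclusive = At least half of replicates reach the limit but their mean does not; inactive = Under half of replicates reach the limit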;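 also: 0% = cytokine-treated negative control wells and 100% = positive control rescue; higher means more ATP so stronger rescue from cytokine killing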
* = called active by the depositor; u = inconclusive; x = no result shown.

SMILES | T cruzi repl | Mdm2-MdmX inh | Calb FLC | SKKanGAS inh | CSC inhib | Beta apoptosis
Cc1noc(C)c1COC(=O)c1ccc(S(=O)(=O)N2CCCCC2)cc1 | 3 | -16 | -1 | -6 | -7 | x
C(/CCc1ccccc1)=N\Nc1nc2ccccc2[nH]1 | 2 | 45 | -17 | 4 | -2 | 88*
N#CCC(=O)Nc1ncc(Cc2ccccc2Cl)s1 | -7 | -3 | -6 | 2 | 26 | -13
O=C(CSc1nnc(NC(=O)C2CC2)s1)Nc1ccc2c(c1)OCCO2 | -16 | -7 | -2 | 3 | 5 | 3
O=c1/c(=C\c2cccc(O)c2)sc2nc(-c3ccccc3)c(-c3ccccc3)n12 | -13 | 5 | -3 | 70* | 91* | 10
Nc1cccc2c1C(=O)N(C(=O)/C=C/c1cccc(Br)c1)C2=O | 13 | x | -6 | 2 | x | x
COc1cccc(CNC(=O)CCS(=O)(=O)c2ccc3c(c2)NC(=O)CO3)c1 | -1 | -8 | 11 | -11 | 8 | -1
Cn1c(=O)c2c(nc(N3CCN(c4ccc([N+](=O)[O-])cc4)CC3)n2C)n(C)c1=O | 10 | 17 | 3 | 4 | -9 | 2
COc1ccc(Nc2nc(Nc3ccc(OC)cc3)nc(-n3[nH]c(=O)c(C)c3C)n2)cc1 | 15 | 28 | 1 | 87* | 9 | 7
COc1cc(Br)cc2cc(C(=O)N3CCOCC3)c(=O)oc12 | -12 | 28 | -4 | 4 | -31 | -6
O=c1c2cc(Br)ccc2nc(-c2ccc([N+](=O)[O-])cc2)n1O | -1 | 44 | 110* | 15 | -2 | -2
O=C(Nc1cccc(-c2ccc(N3CCOCC3)nn2)c1)c1ccccc1Cl | -6 | -51 | 9 | 50* | x | -3
CC(/C=C/c1ccccc1)=N\NC(=O)c1ccc(Br)cc1 | 44 | 10 | -1 | 44 | 2 | 15
COc1ccccc1NC(=O)Nc1ccc(-n2ccc(C(F)(F)F)n2)cc1 | 12 | -17 | 0 | 3 | 83* | 13
CCN1C(=O)c2cccc3c(S(=O)(=O)NCc4ccccc4)ccc1c23 | x | 47 | x | x | x | 3
O=C(Nc1cc(Cl)ccc1-n1cncn1)c1ccc([N+](=O)[O-])o1 | 38 | 45 | 47 | u | -12 | -16
CC(C)(O)C(=O)NNC(=S)Nc1cccc(C(F)(F)F)c1 | -2 | -9 | -3 | -6 | -6 | 6
COC(=O)c1cn(CC(=O)NC2CCCCC2)c2ccccc12 | -2 | 16 | 100* | 6 | -6 | 3
CCCn1c(NC(=O)c2ccc(F)cc2)nc2ccccc21 | 84* | 14 | -4 | 26 | -1 | 30
CCOc1ccc(-c2cc(C(=O)OC)nc3c2c(=O)n(C)c(=O)n3C)cc1 | -7 | 46 | -7 | 93* | 6 | -2
Cc1ccc(CN2CCSc3ccc(C(=O)NCc4ccco4)cc32)cc1 | 4 | 30 | -4 | -13 | 84* | -6
Cc1cc(OCC(=O)NCc2ccncc2)c2c(C)c(C)c(=O)oc2c1 | 9 | 17 | -4 | 13 | -7 | 4
Cc1ccc2c(c1)nnn2C1CCN(S(=O)(=O)c2ccc(C(=O)O)cc2)CC1 | -13 | 3 | 21 | -2 | -19 | 3
CSCCC(=O)N(C)CC1CCCN(CCc2cccc(C(F)(F)F)c2)C1 (configuration not stated) | 55* | -13 | -6 | 1 | 2 | x
COc1c(/C=N/Nc2nc(N3CCCCC3)nc(N3CCCCC3)n2)cccc1[N+](=O)[O-] | 50 | 15 | 1 | 35 | -10 | 29
SMILES | T cruzi repl | Mdm2-MdmX inh | Calb FLC | SKKanGAS inh | CSC inhib | Beta apoptosis
COc1ccccc1NC(=O)NNC(=O)c1cc2ccccc2cc1O | -2 | 10 | 86* | -4 | 17 | -3
CN(C)c1ccc(C(=O)/C=C/c2ccc(Br)cc2)cc1 | 6 | -88 | 1 | -8 | 25 | -3
CC(=O)N1CCN(C(=O)c2cc(S(=O)(=O)N(C)Cc3ccccc3)ccc2Cl)CC1 | x | 12 | x | x | x | x
Cc1nonc1C(=O)N/N=C/c1ccc([N+](=O)[O-])o1 | 19 | -12 | 82* | -5 | -6 | -2
CCOc1ccc(N(CC(=O)NCc2ccc(C)cc2)S(=O)(=O)c2c(C)[nH]c(=O)[nH]c2=O)cc1 | -8 | 23 | -1 | 59* | 10 | -2
CC(=O)c1ccc(N2Cc3ccccc3C3(CCOCC3)C2=N)cc1 | -6 | 2 | -11 | -3 | -7 | -17
Cc1ccc(CNC(=O)Cn2cnc3cc([N+](=O)[O-])ccc3c2=O)cc1 | 50 | -9 | 27 | -4 | -9 | -8
O=[N+]([O-])c1ccc2c(OCc3nnc(-c4ccccc4Br)o3)ncnc2c1 | 71* | 7 | 8 | -2 | 26 | 2
Nc1nc(CN2CCN(c3ccc(F)cc3)CC2)nc(N2CCCc3ccccc32)n1 | -10 | 14 | 7 | 84* | -9 | 6
CCCCN(CC)CCCNC(=O)c1cn(-c2ccc(OC)cc2)c(=O)c2ccccc12 | 58* | 21 | 2 | -1 | -21 | -2
O=C(O)c1cc(-c2cccnc2)nc2ccc(Br)cc12 | x | -6 | -6 | 9 | 25 | -3
O=C(CSCc1cccc(Br)c1)N/N=C/c1ccc2c(c1)OCO2 | 4 | 29 | -11 | 9 | 100* | -1
Nc1c(Cl)ncnc1N/N=C/c1ccc2ccccc2n1 | x | x | x | x | 102* | 113*
Cc1cccc(NC(=O)c2nc[nH]c2C(=O)N[C@@H](Cc2ccccc2)C(=O)OCc2ccccc2)c1 | 3 | -18 | 3 | 64* | -12 | -1
N#Cc1ccc(OCC(O)CN2CCC(C(O)(c3ccccc3)c3ccccc3)CC2)cc1 (configuration not stated) | -2 | -1 | 8 | -10 | -1 | 8
Cc1[nH]n(-c2cccc3ccccc23)c(=O)c1/C=N/NC(=O)c1cccc([N+](=O)[O-])c1 | -18 | 20 | 80* | 53* | 10 | 7
CCOC(=O)CC1COCCN1Cc1cn(C)nc1-c1ccccc1F (configuration not stated) | -14 | -5 | -1 | 4 | -5 | -1
COc1cc(OC)cc(C(=O)Nc2ccc3nc4n(c(=O)c3c2)CCCCC4)c1 | 11 | -53 | 42 | 6 | 43 | 3
O=C(N/N=C/c1ccc(OC2CSC2)cc1)c1ccccc1 | -5 | -33 | 34 | -7 | 89* | 6
Cc1cccc(C(=O)Nc2scc(-c3ccc(Br)cc3)c2C(=O)O)c1 | -14 | 22 | 6 | 89* | 17 | 7
